5HT1a ag = activates the human 5-HT1a serotonin receptor; CHO 5-HT1a Ga15 NFAT-bla reporter, FRET ratio; 0% basal, 100% maximal reference agonist; activation, % at 10 µM; hit rate 0.56% among 65,000; AID 567;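 active means activation above the screen-wide mean activation plus 3 SD, cut at about 19% in these data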
S1P3 agonist = agonists of human S1P3 receptor. Q99500. S1P3 NFAT-BLA reporter cells, agonism, FRET ratio; relative to 1 µM S1P, basal subtracted. activation, % at 4.5 µM. hit rate 0.1% among 60,000. AID 373;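 active means activation above the screen-wide mean plus 3 SD, cut at about 4.5% in these data, passing the limit was not always enough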
Target sequence (Q99500 whole entry, looked up): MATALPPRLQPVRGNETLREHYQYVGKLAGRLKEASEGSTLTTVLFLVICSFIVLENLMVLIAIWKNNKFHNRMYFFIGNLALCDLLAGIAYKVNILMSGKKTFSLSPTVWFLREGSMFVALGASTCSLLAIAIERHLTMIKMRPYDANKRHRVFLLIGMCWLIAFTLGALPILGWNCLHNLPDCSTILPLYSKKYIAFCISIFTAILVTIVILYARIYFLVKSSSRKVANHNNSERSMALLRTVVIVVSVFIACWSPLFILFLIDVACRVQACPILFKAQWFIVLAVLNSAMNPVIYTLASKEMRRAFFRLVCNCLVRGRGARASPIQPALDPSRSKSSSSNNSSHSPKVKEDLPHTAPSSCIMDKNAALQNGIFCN
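Material: Human S1P3 NFAT-BLA reporter CHO cells | Incubation: Overnight plating, 4 h compound 37 °C, 2 h substrate RT | Signal: FRET β-lactamase substrate fluorescence, excitation 405 nm, 460/535 nm emission ratio, background-subtracted | Compound: 4.5 µM final, single dose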
5-HT1A blocker = blocks the human serotonin 5-HT1a receptor. AID 612. hit rate 0.68% among 62,000. P08908. inhibition, % at 10 µM. CHO 5-HT1a Ga15 NFAT-bla reporter, antagonist mode;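 active means inhibition above the mean of all tested compounds plus 3 SD, cut at about 43% in these data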;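 further: receptor stimulated by 5-CT agonist at 100 nM near EC80; beta-lactamase reporter measured by ratiometric fluorescence of a cleavable substrate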
HTR1E antagonist = antagonists of human 5-HT1E serotonin receptor; P28566; CHO 5-HT1E Ga15 NFAT-bla reporter, FRET, antagonist; inhibition, % at 6 µM; hit rate 0.99% among 65,000; AID 571;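 active means inhibition above a set limit, the mean inhibition across every tested compound plus 3 SD, cut at about 29% in these data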;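 further: signal is the 460 over 535 nm emission ratio of beta-lactamase substrate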
S1P1 ag pot = activates or potentiates agonism at human S1P1 receptor. hit rate 0.57% among 56,000. activation, % at 9.5 µM. S1P1 CRE-bla cells, forskolin, beta-lactamase FRET, potentiator mode; S1P1 agonist co-added at EC20, 2 nM; 100% = saturating reference agonist, 0% = basal. AID 449. P21453;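 active means activation above a cutoff set at the mean activation of all tested compounds plus 3 SD, cut at about 54% in these data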;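 further: forskolin at 4 µM as EC80 and the EC20 agonist is SEW2871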
5HT1E ag = activates the human 5-HT1E serotonin receptor; hit rate 0.69% among 65,000; CHO 5-HT1E Ga15 NFAT-bla reporter, FRET; 0% DMSO wells, 100% control agonist wells; P28566; activation, % at 6 µM; AID 574;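 active means activation above a set limit, the screen-wide mean activation plus 3 SD, cut at about 8.5% in these data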
Hits are given with their value; i = inactive; nt = no result shown. Sampled rows, rich in hits. Any-hit rate of the full collection: about 3%.

SMILES	5HT1a ag	S1P3 agonist	5-HT1A blocker	HTR1E antagonist	S1P1 ag pot	5HT1E ag
O=C(NCCCn1ccnc1)c1ccncc1	i	i	i	i	i	i
Nc1nsc2ccccc12	i	i	73.3	i	i	i
CCc1nc(SCC(=O)N2CCC(C)CC2)c2c(=O)n(C)c(=O)n(C)c2n1	i	i	i	i	i	i
CCCN1CCC(N2CCN(c3ccccc3OC)CC2)CC1	i	i	63.3	i	i	i
O=C(Nc1nc2ccccc2n1CCOc1ccccc1)c1ccco1	i	i	47.5	i	i	i
COc1ccc(NC(=O)C2CCN(S(=O)(=O)c3cccnc3)CC2)cc1Cl	i	i	i	i	i	i
COc1ccc(OC)c(NS(=O)(=O)c2ccc(SC)cc2)c1	i	i	i	i	i	i
COc1ccccc1C(=O)N1CCc2ccccc21	i	i	i	i	i	20
COc1ccccc1N1CCN(CC(O)COc2cccc3ccccc23)CC1 (configuration not stated)	i	i	nt	i	i	i
COc1cc2c(cc1OC)C1=C(C#N)CN(C3CCCCC3)CN1CC2	i	i	i	i	i	i
CCc1nc2ccccc2n1Cc1cc(=O)n2cc(C)ccc2n1	i	i	i	i	i	i
CN(C)/C=N/c1cnc(C(=O)c2ccc(Cl)cc2)n1C	i	i	i	i	i	i
O=C(CN1CCOc2ccccc21)N1CCCC1	i	i	i	i	i	i
COc1ccc(-c2cc(C(F)F)nc(-n3nc(C)cc3C)n2)cc1	83.0	i	i	i	i	i
C(=C\c1ccccc1)/CSc1nnc(-c2ccccn2)n1Cc1ccco1	i	i	52.0	i	i	i
COc1ccccc1N1CCN(Cc2ccco2)CC1	i	i	i	i	i	9.2
Cc1cc(C(C)(C)C)cc(C)c1CC1=NCCN1	43.4	i	nt	i	i	89.1
Cc1noc(C)c1S(=O)(=O)N1CCC(C(=O)N2CCC(N3CCCCC3)CC2)CC1	i	i	i	i	i	i
O=C(Cn1ccc2ccccc2c1=O)NCCC(=O)NC1CCN(Cc2ccccc2)CC1	i	i	i	i	i	11
COc1ccc(OC)c(NC(=O)CSc2nnc(Cn3c(=O)sc4ccccc43)n2C)c1	i	i	i	i	i	i
Cc1cc(C)nc(Nc2nc(=O)c3ccccc3s2)n1	i	i	62	i	i	i
Cc1sc2ncnc(SC(C)C#N)c2c1C (configuration not stated)	i	i	i	31.4	i	i
COc1ccc(Cn2nnnc2C(c2cccs2)N2CCN(c3ccccc3)CC2)cc1 (configuration not stated)	i	i	43.9	i	i	i
Cc1cc(C)n(-c2nc(NCc3cccnc3)c3c4c(sc3n2)COC(C)(C)C4)n1	i	13.1	i	i	i	i
COC(=O)c1ccc(CC(=O)c2ccc(O)cc2O)o1	i	i	i	i	i	i
SMILES	5HT1a ag	S1P3 agonist	5-HT1A blocker	HTR1E antagonist	S1P1 ag pot	5HT1E ag
COc1ccc(OC)c(NC(=O)C(CC(=O)O)NCc2ccco2)c1 (configuration not stated)	i	i	i	i	i	i
O=C(Nc1ccccc1NC(=O)c1c(F)c(F)c(F)c(F)c1F)c1c(F)c(F)c(F)c(F)c1F	i	i	i	30	i	i
Cc1nc(=O)c(-c2ccccc2)c(C)n1-c1cccc(C(=O)O)c1	i	i	i	i	i	i
Cn1cccc1Cc1nnc(SCC(=O)Nc2ccc3c(c2)OCCO3)n1CCc1ccccc1	i	i	i	i	i	i
COc1ccccc1Oc1cc(C#N)c(C#N)cc1-n1nnc2ccccc21	i	19.7	49.1	i	i	i
Clc1ccc(-c2nc3nc4ccccc4nc3n2Cc2ccco2)cc1	i	i	i	i	80	i
O=C(C1=COCCO1)N1CCN(C(c2ccccc2)c2ccccc2)CC1	i	i	i	i	i	i
O=C(c1ccco1)N1CCN(c2ncnc3c2cnn3-c2ccccc2)CC1	i	i	i	i	i	i
COc1nc(NCCC2=CCCCC2)nc(OC)n1	50.6	i	i	i	nt	i

Screening results from PubChem.
